SMILES strings stand for the structures.

The source of these data is ChEMBL document CHEMBL3259540, “Design, synthesis and molecular docking studies of novel N-benzenesulfonyl-1,2,3,4-tetrahydroisoquinoline-based triazoles with potential anticancer activity” (Eur J Med Chem, 2014).

Assay [1] deals with HepG2. Description: Cytotoxicity against human HepG2 cells after 48 hrs by MTT assay. The assay is classed as functional, cell-based. The conditions noted are these: HepG2, 48 h. A digest of the protocol: (§1)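 Adherent cells seeded at 10,000–20,000 per well and held 24 h at 37 °C in 5% CO2. Serial dilutions of compound were then added, with etoposide and/or doxorubicin as positive controls and DMSO as negative control. After 48 h of continuous exposure, survival was read by MTT. IC50 was the concentration giving 50% growth inhibition relative to the DMSO control.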
(In general: Tetrazolium dyes change colour on reduction, which living cells bring about.)

A short description of assay [2]: Cytotoxicity against human HuCCa1 cells after 48 hrs by MTT assay. The assay is classed as functional, cell-based. The following applies: HuCC-A1, 48 h. The method in brief:
as §1

In a further assay the test system is A549. Description: Cytotoxicity against human A549 cells after 48 hrs by MTT assay. The assay is classed as functional, cell-based. The conditions noted are these: A549, 48 h. The method in brief:
as §1

A further assay deals with Vero. Description: Cytotoxicity against african green monkey Vero cells after 4 days by GFP detection method. The assay is classed as cell-based. The conditions noted are these: Chlorocebus sabaeus, 96 h. The method in brief:
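Cells at 3.3 × 10^4 cells/mL were added to compounds prediluted in 0.5% DMSO. Plates were incubated 4 days at 37 °C in 5% CO2, and GFP fluorescence was read from the plate bottom.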

Assay [3] can be described thus: Cytotoxicity against human MOLT3 cells after 48 hrs by XTT assay. The following applies: MOLT-3, 48 h.
The test system of assay [4] is HepG2. Description: Ratio of doxorubicin IC50 to compound IC50 for human HepG2 cells after 48 hrs by MTT assay. The assay is classed as functional.
Assay [5] relates to HepG2. As to the kind of experiment: Ratio of etoposide IC50 to compound IC50 for human HepG2 cells after 48 hrs by MTT assay. The assay is classed as functional.

A word on the IC50: it is the point on the concentration scale where inhibition reaches its midpoint. As to `O=S(=O)(c1ccc(-n2cc(CO)nn2)cc1)N1CCc2ccccc2C1`, the 50% inhibitory concentration (IC50) in the assay with HepG2 [1] was more than 50 µg/mL; in assay [2] it was 51.4 µM; in the assay with A549, more than 50 µg/mL; with Vero it was more than 50 µg/mL; in assay [3], more than 50 µg/mL.
Turning to `COc1cc2c(cc1OC)CN(S(=O)(=O)c1ccc(-n3cc(COc4ccc5ccccc5c4)nn3)cc1)CC2`, the IC50 with HepG2 [1] was 1.26 µM; in assay [2] it was more than 50 µg/mL; with A549, more than 50 µg/mL; with Vero it was more than 50 µg/mL; in assay [3], 36.4 µM.
Turning to `Cc1c2ccncc2c(C)c2c1[nH]c1ccccc12` [ELLIPTECINE], the 50% inhibitory concentration (IC50) in the assay on Vero was determined as 1.94 µM.
For the compound `COc1cc2c(cc1OC)CN(S(=O)(=O)c1ccc(-n3cc(COc4ccc(C=O)cc4)nn3)cc1)CC2`, the IC50 with HepG2 [1] was 12.5 µM; in assay [2], 31.1 µM; in the assay on A549 it was 31.8 µM; in the assay with Vero it was more than 50 µg/mL; in assay [3], 34.1 µM.
`COC(=O)c1ccccc1OCc1cn(-c2ccc(S(=O)(=O)N3CCc4cc(OC)c(OC)cc4C3)cc2)nn1`: the IC50 in the assay with HepG2 [1] came to 3.37 µM; in assay [2] it was 4.79 µM; in the assay with A549, 8.43 µM; in the assay with Vero it was 2.82 µM; in assay [3] it was 11.7 µM.
In the same order, the values of `COc1cc2c(cc1OC)CN(S(=O)(=O)c1ccc(-n3cc(COc4ccc(C=O)cc4OC)nn3)cc1)CC2` are more than 50 µg/mL, 40 µM, more than 50 µg/mL, more than 50 µg/mL and 5.5 µM.
Take `O=Cc1ccc(OCc2cn(-c3ccc(S(=O)(=O)N4CCc5ccccc5C4)cc3)nn2)cc1`: the IC50 in the assay on HepG2 [1] was 5.27 µM; in assay [2] it was more than 50 µg/mL; with A549 it was 59.1 µM; in the assay with Vero, more than 50 µg/mL; in assay [3], more than 50 µg/mL.
Turning to `Cc1ccc(OCc2cn(-c3ccc(S(=O)(=O)N4CCc5ccccc5C4)cc3)nn2)cc1`, the concentration for half-maximal inhibition (IC50) (with HepG2 [1]; in assay [2]; with A549; in the assay with Vero; in assay [3]) was more than 50 µg/mL each time.
Regarding `COC(=O)c1ccccc1OCc1cn(-c2ccc(S(=O)(=O)N3CCc4ccccc4C3)cc2)nn1`, the IC50 is 12.4 µM in the assay on HepG2 [1]; 0.63 µM in assay [2]; 0.57 µM with A549; 4.98 µM in the assay with Vero; 18.6 µM in assay [3].
In the case of `COc1cc2c(cc1OC)CN(S(=O)(=O)c1ccc(-n3cc(COc4ccccc4C)nn3)cc1)CC2`, the IC50 in the assay with HepG2 [1] was 1.48 µM; in assay [2] it was 39.7 µM; with A549 it was 27.2 µM; in the assay on Vero it was more than 50 µg/mL; in assay [3], more than 50 µg/mL.
With `COc1cc2c(cc1OC)CN(S(=O)(=O)c1ccc(-n3cc(COc4ccccc4C(C)=O)nn3)cc1)CC2`, the concentration for half-maximal inhibition (IC50) was more than 50 µg/mL in the assay with HepG2 [1]; more than 50 µg/mL in assay [2]; more than 50 µg/mL in the assay with A549; 37.2 µM in the assay on Vero; more than 50 µg/mL in assay [3].
`COc1cccc2c1C(=O)c1c(O)c3c(c(O)c1C2=O)C[C@@](O)(C(=O)CO)C[C@@H]3O[C@H]1C[C@H](N)[C@H](O)[C@H](C)O1` [DOXORUBICIN] yielded a 50% inhibitory concentration (IC50) in assay [2] of 0.83 µM.
Consider `COc1cc2c(cc1OC)CN(S(=O)(=O)c1ccc(-n3cc(COc4ccc(C)cc4)nn3)cc1)CC2`, for which the “Ratio IC50” value in the assay on HepG2 [4] is 1.4; in the assay with HepG2 [5] it was 53.9. Further, the IC50 in the assay on HepG2 [1] was 0.56 µM; in assay [2] it was more than 50 µg/mL; in the assay with A549, more than 50 µg/mL; with Vero, more than 50 µg/mL; in assay [3], more than 50 µg/mL.
As for `COc1cc2c(cc1OC)CN(S(=O)(=O)c1ccc(-n3cc(COc4ccccc4)nn3)cc1)CC2`, the half-inhibitory concentration (IC50) in the assay with HepG2 [1] was 2.57 µM; in assay [2], more than 50 µg/mL; with A549 it was more than 50 µg/mL; with Vero, more than 50 µg/mL; in assay [3], more than 50 µg/mL.
Consider `O=S(=O)(c1ccc(-n2cc(COc3ccc4ccccc4c3)nn2)cc1)N1CCc2ccccc2C1`, for which the IC50 was 60.5 µM in the assay on HepG2 [1]; more than 50 µg/mL in assay [2]; more than 50 µg/mL with A549; more than 50 µg/mL in the assay with Vero; more than 50 µg/mL in assay [3].
Take `O=S(=O)(c1ccc(-n2cc(COc3ccccc3)nn2)cc1)N1CCc2ccccc2C1`: the IC50 was 6.5 µM with HepG2 [1]; more than 50 µg/mL in assay [2]; more than 50 µg/mL in the assay on A549; more than 50 µg/mL with Vero; more than 50 µg/mL in assay [3].
On to `Cc1ccccc1OCc1cn(-c2ccc(S(=O)(=O)N3CCc4ccccc4C3)cc2)nn1`, for which the IC50 in the assay with HepG2 [1] is more than 50 µg/mL; in assay [2] it was more than 50 µg/mL; with A549 it was 66.3 µM; with Vero, more than 50 µg/mL; in assay [3], more than 50 µg/mL.
As to `CC(=O)c1ccccc1OCc1cn(-c2ccc(S(=O)(=O)N3CCc4ccccc4C3)cc2)nn1`, the concentration for half-maximal inhibition (IC50) is 19.1 µM in the assay on HepG2 [1]; 30.2 µM in assay [2]; 14.9 µM with A549; more than 50 µg/mL in the assay with Vero; 21.9 µM in assay [3].
On to `COc1cc2c(cc1OC)CN(S(=O)(=O)c1ccc(-n3cc(COc4cc(C=O)ccc4OC)nn3)cc1)CC2`, for which the half-maximal inhibitory concentration (IC50) is 41.4 µM in the assay on HepG2 [1]; 76.2 µM in assay [2]; 31.9 µM with A549; more than 50 µg/mL in the assay with Vero; 5.82 µM in assay [3].
Regarding `COc1cc2c(cc1OC)CN(S(=O)(=O)c1ccc(-n3cc(CO)nn3)cc1)CC2`, the IC50 with HepG2 [1] is 31.8 µM; in assay [2] it was 72 µM; in the assay on A549, 41 µM; with Vero, more than 50 µg/mL; in assay [3], more than 50 µg/mL.
As to `O=c1cc(OCc2cn(-c3ccc(S(=O)(=O)N4CCc5ccccc5C4)cc3)nn2)c2ccccc2o1`, the IC50 in the assay on HepG2 [1] was more than 50 µg/mL; in assay [2], 24.8 µM; in the assay on A549 it was 25.3 µM; in the assay on Vero, 28.6 µM; in assay [3], 80.8 µM.
The like results for `COc1cc2c(cc1OC)CN(S(=O)(=O)c1ccc(-n3cc(COc4ccc([N+](=O)[O-])cc4)nn3)cc1)CC2` were, in that order, more than 50 µg/mL, more than 50 µg/mL, more than 50 µg/mL, more than 50 µg/mL and more than 50 µg/mL.
In assay [3], `COc1cc([C@@H]2c3cc4c(cc3[C@@H](O[C@@H]3O[C@@H]5CO[C@@H](C)O[C@H]5[C@H](O)[C@H]3O)[C@H]3COC(=O)[C@H]23)OCO4)cc(OC)c1O` [ETOPOSIDE] returned a concentration for half-maximal inhibition (IC50) of 0.051 µM.
